Screening results from PubChem BioAssay.
Sampled rows, rich in hits. Any-hit rate of the full collection: about 3.5%.
MrgX1 antagonist: human MrgX1 receptor antagonism, primary screen; Q96LB2; MRGX1-HEK293 calcium flux, Fluo-4, BAM8-22 antagonism; hits give low values; B-score at 10 µM; hit rate 1.3% among 310,000; AID 588676;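 active = calcium-response B-score plate-corrected more than 3 library SD below zero, starting fluorescence within 5 deviations, no agonist response on first addition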;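 also: peak minus trough fluorescence over baseline after final BAM8-22 challenge near maximal dose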
Target sequence (Q96LB2 whole entry, looked up): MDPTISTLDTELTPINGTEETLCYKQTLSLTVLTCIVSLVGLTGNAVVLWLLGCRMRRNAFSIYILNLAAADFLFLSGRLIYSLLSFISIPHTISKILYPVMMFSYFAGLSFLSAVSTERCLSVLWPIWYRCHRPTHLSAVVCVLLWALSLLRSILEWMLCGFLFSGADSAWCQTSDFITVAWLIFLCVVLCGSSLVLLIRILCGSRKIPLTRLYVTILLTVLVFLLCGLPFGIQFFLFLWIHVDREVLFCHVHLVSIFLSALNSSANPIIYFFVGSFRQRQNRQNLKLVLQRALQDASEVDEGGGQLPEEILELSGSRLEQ
RGS4 inh: inhibitors of human RGS4; HEK293 M3R/RGS4 inducible, Fluo-4 calcium flux; hits give high values; triggered by carbachol at its EC20; P49798; AID 463165; hit rate 0.45% among 310,000; B-score at 10 µM;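 active = B-score, a plate-corrected calcium signal, over three deviations above library mean, with baseline fluorescence within five deviations of library mean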;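 also: RGS4 expression induced by doxycycline in cells with stable M3 receptor; B-score is computed from the integrated fluorescence ratio over baseline after carbachol; higher B-score means a larger calcium signal and so more RGS4 inhibition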
Target sequence (P49798 whole entry, looked up): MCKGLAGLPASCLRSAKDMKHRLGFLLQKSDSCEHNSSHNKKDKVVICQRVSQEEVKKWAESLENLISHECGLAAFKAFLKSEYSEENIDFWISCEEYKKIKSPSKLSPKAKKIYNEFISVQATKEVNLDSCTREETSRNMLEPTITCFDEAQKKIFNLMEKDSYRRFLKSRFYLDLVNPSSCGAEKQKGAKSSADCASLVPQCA
MrgX1 ag: activates human MrgX1 receptor signaling; Q96LB2; MrgX1-HEK293 cells, Fluo-4 calcium fluorescence, agonist mode; hits give high values; B-score at 10 µM; hit rate 0.44% among 310,000; AID 588627;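 active = calcium response B-score plate-corrected fluorescence ratio at least 3 library SD, with starting fluorescence B-score inside 5 SD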
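Test system: HEK293 cells stably expressing human MrgX1 receptor; amount: 15,000 cells per well; doses: compound delivered in addition one of three; times: overnight plating before 1 h dye loading; detection: Fluo-4 NW calcium-flux fluorescence, kinetic read; read-out basis: B-scored fluorescence response ratio; controls: positive and negative controls per plate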
MrgX1 PAM: allosterically activates human MrgX1 receptor signaling; hit rate 0.63% among 310,000; B-score at 10 µM; MrgX1-HEK293, Fluo-4 calcium flux, FDSS; hits give high values;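 active = plate-corrected calcium response at least 3 library SD above typical, normal starting fluorescence, not activating the receptor alone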;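 also: compound read alongside a low EC10 to EC30 dose of BAM8-22 agonist; peak minus trough fluorescence over baseline measured at the second addition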
RGS4 act: potentiators or activators of RGS4. HEK293 M3R/inducible RGS4, carbachol calcium flux Fluo4; hits give low values. B-score at 10 µM. hit rate 0.92% among 310,000. AID 463111;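 active = B-score of the integrated calcium signal more than 4 SD below the library mean, with starting fluorescence not abnormally high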;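 also: negative B-score means reduced calcium response which marks RGS4 activation or potentiation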
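Test system: HEK293 cells with stable M3R and inducible RGS4; also added: carbachol at ECmax as muscarinic agonist stimulus; schedule: dye loading 30 min 37 °C, buffer rest 30 min RT; technique: kinetic calcium fluorescence imaging with Fluo4-AM dye, 2 µM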
MrgX1 ag confirm: human MrgX1 agonism, re-confirmation screen; shares compounds with MrgX1 ag; MrgX1-HEK293, Fluo-4 calcium fluorescence, FDSS; activation, % at 10 µM; hit rate 78% among 600;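 active = calcium signal rise, corrected for plate position, at least 3 library SD high, with starting brightness within 5 such deviations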
HEK293 Ca flux: MrgX1 antagonist counter-screen hit in parental HEK293 cells; Fluo-4 calcium fluorescence, FDSS; AID 624111; hit rate 2% among 4,000; shares compounds with MrgX1 antagonist; fluorescence ratio F(max-min)/F0 at 10 µM;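 active = duplicate-averaged calcium fluorescence ratio at least three times the standard deviation of buffer wells, a nonspecific response in parental cells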
HEK293 Ca counter: MrgX1 allosteric activator counter-screen hit in parental HEK293 cells; shares compounds with MrgX1 antagonist; parental HEK293 calcium flux, Fluo-4 fluorescence ratio; hits give high values; fluorescence ratio F(max-min)/F0 at 10 µM; hit rate 0.4% among 4,000;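 active = calcium fluorescence ratio, averaged over duplicates, at least 3 SD of the buffer-well ratio, meaning a nonspecific response in receptor-free cells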;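 also: untransfected parental HEK293 lacking MrgX1 used as counterscreen for MrgX1 allosteric activators; fluorescence change taken during the second addition on a kinetic imager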
HEK293 Ca cntr2: counter-screen for MrgX1 activators: effect in parental HEK293 cells | shares compounds with MrgX1 antagonist | Fluo-4 calcium fluorescence (FDSS); hits give high values | fluorescence ratio F(max-min)/F0 at 10 µM | hit rate 8.7% among 4,000 | AID 624115;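 active = calcium fluorescence ratio at least three times the spread of buffer wells, meaning a non-specific response in parental cells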
* hit, by the source's call; i = inactive; . = no result shown.

SMILES	MrgX1 antagonist	RGS4 inh	MrgX1 ag	MrgX1 PAM	RGS4 act	MrgX1 ag confirm	HEK293 Ca flux	HEK293 Ca counter	HEK293 Ca cntr2
COc1ccc(C(CNC(=O)C(=O)NC2CCCCC2)N2CCN(C)CC2)cc1 (centres undefined)	i	i	i	i	i	.	.	.	.
O=C(NCCCN1CCCC1=O)C1CCC(CNS(=O)(=O)c2ccc(Cl)cc2)CC1 (centres undefined)	i	i	i	i	i	.	.	.	.
Cn1c(=O)c(C(=O)CN2CCN(S(=O)(=O)c3ccccc3)CC2)c(N)n(Cc2ccccc2)c1=O	i	i	38*	i	i	171%*	i	i	46*
CC(=O)Nc1ccc2nc(NC(=O)C(Cl)(Cl)Cl)sc2c1	i	i	29*	i	i	162%*	i	i	i
[S-]c1nnc(-c2ccc(Br)cc2)n1-c1ccccc1.[Zn+2]	i	i	i	i	i	.	.	.	.
COC(=O)C1=C(C)N(CCCC(=O)O)C(=O)NC1c1ccc(C#N)cc1 (centres undefined)	i	i	i	i	i	.	.	.	.
Cc1ccc(NS(=O)(=O)c2ccc(C(=O)N3CC(C)OC(C)C3)cc2)cc1 (centres undefined)	i	i	29*	i	i	151%*	i	i	i
N=C(N)SCc1nc2ccccc2c(=O)n1-c1ccccc1Cl	i	i	27*	i	i	203%*	i	i	i
N=C1S/C(=C\c2ccco2)C(=O)N1c1ccc2c(c1)OCO2	i	i	i	i	i	.	.	.	.
Cc1cccc(C(=O)NC(=S)NNC(=O)Cc2ccccc2)c1	i	i	119*	i	i	638%*	i	i	137*
COc1cc(/C=C2\SC(=S)N(NS(=O)(=O)c3ccc(C)cc3)C2=O)ccc1O	i	i	116*	i	-7.7*	555%*	0.38*	i	149*
Cc1cccc(C(=O)NC(=S)NNC(=O)c2ccccc2Cl)c1	i	i	105*	i	i	776%*	i	i	149*
N#C/C(=C\c1ccc(O)cc1)C(=O)N1CCCC1	i	i	i	i	i	.	.	.	.
COc1ccc(Br)cc1CSC(=N)N	i	i	34*	i	i	148%*	i	i	i
COc1ccc(-n2ncc3c2CC(C)(C)CC3NC(=O)C2=CC(=O)CC(C)(C)O2)cc1 (centres undefined)	i	i	i	i	i	.	.	.	.
CCN1CCN(CCCNC(=O)c2ccc(CS(=O)c3ccc(Br)cc3)o2)CC1 (centres undefined)	i	i	i	i	i	.	.	.	.
COc1ccc(/C(N)=N/OC(=O)c2cccs2)cc1	i	i	i	i	i	.	.	.	.
O=c1[nH]c(/C=C/c2cccc([N+](=O)[O-])c2)c([N+](=O)[O-])c(=O)[nH]1	i	i	i	i	i	.	.	.	.
CC(C)NC(=O)NC(=O)COC(=O)/C=C/c1ccccc1[N+](=O)[O-]	i	i	i	i	i	.	.	.	.
CCOc1ccc(NC2=NCC(=O)N2CCc2ccccc2)cc1	i	i	27*	i	i	122%*	i	i	i
Cc1ccc(C(=O)NNC(=S)NC(=O)COc2ccccc2)cc1	i	i	109*	i	i	618%*	i	i	116*
O=C(C#Cc1ccccc1)c1ccco1	i	i	44*	i	i	240%*	i	i	i
Nc1c(C(=O)c2ccccc2)sc2snc(SCC(=O)c3ccccc3)c12	i	i	32*	i	i	225%*	0.41*	i	55*
CO/N=C\CC(=O)Nc1ccc(Oc2ccccc2)cc1	i	i	i	i	i	.	.	.	.
COc1cc(/C=C2\SC(=S)N(NS(=O)(=O)c3ccccc3)C2=O)ccc1O	i	i	87*	i	i	375%*	i	i	99*
SMILES	MrgX1 antagonist	RGS4 inh	MrgX1 ag	MrgX1 PAM	RGS4 act	MrgX1 ag confirm	HEK293 Ca flux	HEK293 Ca counter	HEK293 Ca cntr2
C=CCc1cccc2cc(C(=O)Nc3ccc(CC(=O)O)cc3)c(=O)oc12	i	i	i	i	i	.	.	.	.
CC(=O)c1ccc(OC(C)C)c(CSC(=N)N)c1	i	i	38*	i	i	199%*	i	i	i
Fc1ccc(C2C3=C(Nc4ncnn42)c2ccccc2OC3c2ccncc2)cc1 (centres undefined)	i	i	i	i	i	.	.	.	.
CC1=NN(c2ccc(C)cc2C)C(=O)C1C(c1ccccc1)C1C(=O)N(c2ccc(C)cc2C)N=C1C (centres undefined)	i	i	i	i	i	.	.	.	.
O=C(COc1ccc(Br)cc1)N(Cc1ccccc1)c1ccccn1	i	i	i	i	i	.	.	.	.
COc1ccccc1N1CCN(C2CCCN(C(=O)CCc3cnn(C)c3)C2)CC1 (centres undefined)	i	i	i	i	i	.	.	.	.
COC(=O)c1cccc(-c2ccc(C(c3c(C)[nH][nH]c3=O)c3c(C)[nH][nH]c3=O)o2)c1	i	i	43*	i	i	192%*	i	i	46*
CCOc1ccccc1NC(=O)CSc1ccc(-c2sc(C)nc2C)nn1	i	i	37*	i	i	170%*	i	i	i
CCOc1ccc(S(=O)(=O)Nc2ncn[nH]2)cc1	i	i	i	i	i	.	.	.	.
CN(C(=O)CSc1nnc(-c2ccc(F)cc2)c2ccccc12)C1CCS(=O)(=O)C1 (centres undefined)	i	i	i	i	i	.	.	.	.
COc1ccnc(CSC(N)=Nc2ccccc2C(F)(F)F)c1	i	i	33*	i	i	102%*	i	i	i
CCOc1ccc(Br)cc1S(=O)(=O)Nc1ncn[nH]1	i	i	32*	i	i	i	i	i	i
COc1ccc(C(=O)/C=C/c2ccc(OC)cc2OC)c(O)c1	i	i	i	i	i	.	.	.	.
COC(=O)C1=C(C)OC(N)=C(C#N)C1c1ccccc1F (centres undefined)	i	i	27*	i	i	170%*	i	i	64*
CC1CCN(CCCOc2ccc(Cl)cc2Br)CC1	i	i	i	i	i	.	.	.	.
COc1cccc(CN2CCN(Cc3cc4ccccc4[nH]3)CC2CCO)c1 (centres undefined)	i	i	123*	i	i	313%*	i	i	49*
Cc1ccc(C(=O)Nn2c(O)c(C=C3N=c4ccccc4=N3)sc2=S)cc1	i	i	i	i	i	.	.	.	.
CCOCCCNC(=O)c1ccc2c(c1)N=C(CC)c1cc(Br)ccc1S2	i	i	i	i	i	.	.	.	.
CCCc1[nH]n(-c2nc3ccccc3s2)c(=O)c1C=NCC(C)C	i	i	29*	i	i	227%*	i	i	59*
